Assay results pooled from the literature.
Each line is one published result; the experiments were not run side by side.
BTK: Tyrosine-protein kinase BTK (BTK, Homo sapiens, UniProt Q06187)

SMILES | target | assay | conditions | inhibition [%]
CN(C)C1CCN(CC#Cc2nn(C3CCCC3)c3nc(NCc4ccccc4)ncc23)C1 (stereo not shown) | BTK | enzyme activity, inhibitor, FRET | 10 µM | 22
Cc1ccc(Nc2nccc(N(C)c3ccc4c(C)n(C)nc4c3)n2)cc1S(N)(=O)=O | BTK | enzyme activity, inhibitor | 10 µM | 72
C=CC(=O)Nc1cc(Nc2nccc(Nc3cc(Cl)c(F)cc3C(C)(C)O)n2)c(OC)cc1N1CC[C@@H](N(C)C)C1 | BTK | enzyme activity, inhibitor | 1 µM | 96
CS(=O)(=O)Nc1cccc(-c2csc(NC(=O)CSc3nc4nccnc4c(=O)n3CCc3ccccc3)n2)c1 | BTK | enzyme activity, inhibitor | 10 µM | 3
CNCc1ccc(-c2cc(-c3nc(-c4ccc(S(=O)(=O)C(C)C)cc4)cnc3N)on2)cc1 | BTK | enzyme activity, inhibitor | 0.4 µM | 4
COc1cc2nccc(Oc3ccc(NC(=O)c4c5n(n(-c6ccc(F)cc6)c4=O)CCCC5)cc3)c2cc1OC | BTK | enzyme activity, inhibitor | 0.1 µM | -7
CC/C(=N\NC(=O)NCc1cccc(O)c1)c1ccc(O)c(C)c1O | Tyrosine-protein kinase BTK (BTK, Homo sapiens, UniProt Q06187, C481S) | enzyme activity, inhibitor | 0.1 µM | -1.8
CCN(CC)CCNC(=O)c1c(C)[nH]c(/C=C2\C(=O)Nc3ccc(F)cc32)c1C | BTK | binding, competition with immobilised ligand | 0.1 µM | 91.3
COc1cc2ncnc(Nc3ccc(Oc4ccccc4)cc3C)c2cc1OC | BTK | enzyme activity, inhibitor | 1 µM | 71
CNC(=O)c1cc(Oc2ccc(NC(=O)Nc3ccc(Cl)c(C(F)(F)F)c3)cc2)ccn1 | BTK | enzyme activity, inhibitor | 0.3 µM | 1
CNc1cccc2cc(C(=O)Nc3ccc(C(=O)O)cc3)c(=O)[nH]c12 | BTK | enzyme activity, inhibitor | 10 µM | 2.1
CC#CC(=O)N1CCC[C@H]1c1nc(-c2ccc(C(=O)Nc3ccccn3)cc2)c2c(N)nccn12 | BTK | enzyme activity, inhibitor, radiometric | 0.1 µM | 83
CCN(CC)CCNC(=O)c1c(C)[nH]c(/C=C2\C(=O)Nc3ccc(F)cc32)c1C | BTK | enzyme activity, inhibitor | 10 µM | 85
